The text below walks through data of ChEMBL document CHEMBL1132163 (Bioorg Med Chem Lett, 1999).

Test [1] addresses T1, Cyclin-dependent kinase 1 (Homo sapiens, UniProt P06493). In words: Inhibitory activity against cyclin-dependent kinase 1 (CDK1) was determined.
Test [2] addresses T1, Cyclin-dependent kinase 1. In words: Inhibition of cyclin-dependent kinase 1 (CDK1) (Not active).
A short description of test [3]: Inhibition of human bladder carcinoma T24 cell proliferation. Type of test: functional, cell-based, T-24. Summed up: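 T24 cells seeded 1.5 x 10^3/well, attached overnight (16-18h), washed with serum-free medium, exposed to serial drug dilutions 4-5 days (≥2-3 control divisions); duplicates per concentration. Fixed 3.3% glutaraldehyde, methylene blue 0.05% stain, eluted 3% HCl, OD 665nm.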

In test [4] the target is Protein kinase C alpha type (Homo sapiens, UniProt P17252). In words: Inhibition of Protein kinase C alpha.
In test [5] the target is T2, Epidermal growth factor receptor (Homo sapiens, UniProt P00533). The test is described as follows: Inhibit of epidermal growth factor receptor (EGFR).
Test [6] addresses cAMP-dependent protein kinase (PKA) (Homo sapiens, UniProt P22694+P17612+P22612). The test is described as follows: Inhibition of Protein kinase A. Type of test: protein assay.
Test [7] has as its target T2, Epidermal growth factor receptor. The test is described as follows: Inhibition of epidermal growth factor receptor (EGFR) (inactive).

T1 sequence (P06493 whole entry): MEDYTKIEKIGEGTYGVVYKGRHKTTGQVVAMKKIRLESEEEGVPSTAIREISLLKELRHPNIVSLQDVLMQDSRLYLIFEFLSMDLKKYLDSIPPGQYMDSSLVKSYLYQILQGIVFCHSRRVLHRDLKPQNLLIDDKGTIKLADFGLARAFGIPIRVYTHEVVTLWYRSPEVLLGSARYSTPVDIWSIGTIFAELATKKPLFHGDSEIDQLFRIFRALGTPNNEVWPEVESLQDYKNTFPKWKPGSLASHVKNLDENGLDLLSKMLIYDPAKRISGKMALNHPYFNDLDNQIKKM
T2 sequence (P00533 whole entry): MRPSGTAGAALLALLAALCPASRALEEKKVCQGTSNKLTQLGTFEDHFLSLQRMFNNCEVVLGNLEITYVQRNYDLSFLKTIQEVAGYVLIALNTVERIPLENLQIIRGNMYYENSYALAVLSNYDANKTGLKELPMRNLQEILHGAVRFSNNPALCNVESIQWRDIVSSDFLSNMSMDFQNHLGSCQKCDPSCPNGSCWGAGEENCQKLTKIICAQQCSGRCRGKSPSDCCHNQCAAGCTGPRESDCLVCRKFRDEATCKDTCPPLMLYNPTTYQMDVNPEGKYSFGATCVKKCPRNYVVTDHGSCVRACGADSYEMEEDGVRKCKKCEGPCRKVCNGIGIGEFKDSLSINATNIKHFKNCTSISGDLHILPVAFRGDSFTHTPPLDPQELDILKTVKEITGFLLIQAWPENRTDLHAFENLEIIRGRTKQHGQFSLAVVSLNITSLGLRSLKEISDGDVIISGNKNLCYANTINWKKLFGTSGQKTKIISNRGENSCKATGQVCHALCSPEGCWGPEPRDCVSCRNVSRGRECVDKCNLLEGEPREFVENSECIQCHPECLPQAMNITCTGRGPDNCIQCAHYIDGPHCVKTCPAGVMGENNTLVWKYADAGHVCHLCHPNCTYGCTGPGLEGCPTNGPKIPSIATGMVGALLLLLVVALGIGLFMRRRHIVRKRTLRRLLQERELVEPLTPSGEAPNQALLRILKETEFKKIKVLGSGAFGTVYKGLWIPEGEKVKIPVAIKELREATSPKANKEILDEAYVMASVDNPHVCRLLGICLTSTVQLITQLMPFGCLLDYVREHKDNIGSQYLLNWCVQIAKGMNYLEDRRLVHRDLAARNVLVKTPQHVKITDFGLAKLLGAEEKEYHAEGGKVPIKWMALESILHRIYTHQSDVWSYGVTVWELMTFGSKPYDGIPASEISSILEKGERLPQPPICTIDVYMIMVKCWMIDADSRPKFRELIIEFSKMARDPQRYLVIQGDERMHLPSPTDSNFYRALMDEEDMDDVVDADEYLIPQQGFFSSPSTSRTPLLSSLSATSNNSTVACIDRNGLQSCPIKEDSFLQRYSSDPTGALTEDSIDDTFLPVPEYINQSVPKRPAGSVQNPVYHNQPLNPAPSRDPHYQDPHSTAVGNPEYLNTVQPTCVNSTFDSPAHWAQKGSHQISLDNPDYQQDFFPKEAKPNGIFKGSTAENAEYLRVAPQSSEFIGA

The IC50 is the concentration needed to halve the response being measured. In test [1], `CCn1cnc2c(Nc3cccc(C(F)(F)F)c3)nc(N[C@@H]3CCCC[C@@H]3N)nc21` returned an IC50 of 310 nM.
Same read-out and setting: in the case of `CCn1cnc2c(Nc3cccc(F)c3)nc(NCCO)nc21` it was 440 nM; in that of `CCn1cnc2c(Nc3cccc(F)c3)nc(N[C@H]3CC[C@H](O)CC3)nc21`, 32 nM.
`CCn1cnc2c(Nc3cccc(F)c3)nc(NCCN)nc21` [listing 1 of 2 here] gave an IC50 in test [1] of 600 nM.
`CCn1cnc2c(Nc3cccc(C(F)(F)F)c3)nc(NCCO)nc21`: the IC50 result in test [2] is recorded as “Not Active”.
`CCn1cnc2c(Nc3cccc(Cl)c3)nc(NCCN)nc21`: the IC50 in test [3] (Homo sapiens, T-24) is 3160 nM; in test [4] it was 31500 nM; in test [5], over 100000 nM; in test [6], 180000 nM; in test [1], 80 nM.
In turn, `CCn1cnc2c(Nc3ccc(F)cc3)nc(NCCO)nc21` returned an IC50 in test [1] of 380 nM.
With `CCn1cnc2c(Nc3cccc(F)c3)nc(N[C@H]3CC[C@@H](N)CC3)nc21`, in test [1], the IC50 was 350 nM.
For the molecule `CCn1cnc2c(Nc3cccc(F)c3)nc(N[C@@H]3CCCC[C@@H]3N)nc21`, in test [1], the IC50 was 250 nM.
With `CCn1cnc2c(Nc3cccc(Cl)c3)nc(NCCO)nc21`, the concentration for half-maximal inhibition (IC50) in test [3] (Homo sapiens, T-24) came out at 17500 nM; in test [1], 330 nM.
In turn, `CCn1cnc2c(Nc3cccc(C(F)(F)F)c3)nc(N[C@H]3CC[C@H](N)CC3)nc21` yielded an IC50 in test [1] of 140 nM.
As for `CCn1cnc2c(Nc3cccc(Cl)c3)nc(N[C@@H]3CCCC[C@@H]3N)nc21` (stereo in doubt; 12), the half-inhibitory concentration (IC50) in test [3] (t-24) was found to be 1350 nM; in test [4] it was 30000 nM; in test [5], 2000 nM; in test [6], 335000 nM; in test [1], 110 nM.
Consider `CCn1cnc2c(Nc3cccc(OC)c3)nc(NCCO)nc21`, for which, in test [1], the IC50 came out at 1000 nM.
Regarding `CCn1cnc2c(Nc3ccc(F)cc3)nc(N[C@@H]3CCCC[C@@H]3N)nc21`, the IC50 in test [1] worked out at 150 nM.
In turn, `CCn1cnc2c(Nc3cccc(C#N)c3)nc(N[C@@H]3CCCC[C@@H]3N)nc21` displayed an IC50 in test [1] of 350 nM.
Consider `CCn1cnc2c(Nc3cccc(Cl)c3)nc(N3CCC[C@@H]3CO)nc21`, for which the IC50 in test [3] (Homo sapiens, T-24) is 6710 nM; in test [4] it was 38500 nM; in test [7], “Not Active”; in test [6], over 500000 nM; in test [1], 80 nM.
In the case of `CCn1cnc2c(Nc3cccc(Cl)c3)nc(N[C@@H]3CCCC[C@@H]3N)nc21` (stereo in doubt), it took 31 nM to reach half-maximal inhibition in test [1] (IC50).
Same read-out and setting: then `CCn1cnc2c(Nc3cccc(C#N)c3)nc(NCCN)nc21`, with 560 nM.
On to `CCn1cnc2c(Nc3cccc(F)c3)nc(NCCN)nc21` [listing 2 of 2 here], for which the IC50 was found to be 6500 nM in test [3] (Homo sapiens, T-24) and 600 nM in test [1].
For `CCn1cnc2c(Nc3cccc(OC)c3)nc(NCCN)nc21`, in that order: 9900 nM and 550 nM.
`CCn1cnc2c(Nc3cccc(OC)c3)nc(N[C@@H]3CCCC[C@@H]3N)nc21`: in test [1], 230 nM corresponded to half-maximal inhibition (IC50).
Still for that read-out and setting: then `CCn1cnc2c(Nc3cccc(C(F)(F)F)c3)nc(N[C@H]3CC[C@@H](N)CC3)nc21`, with 290 nM.
In the case of `CCn1cnc2c(Nc3cccc(C#N)c3)nc(N[C@H]3CC[C@H](O)CC3)nc21`, half-maximal inhibition in test [1] (IC50) was put at 28 nM.
In the case of `CCn1cnc2c(Nc3cccc(Cl)c3)nc(N3CCCCC3CO)nc21` (stereo not drawn), the IC50 in test [3] (Homo sapiens, T-24) turned out to be 3650 nM; in test [1], 39 nM.
Turning to `CCn1cnc2c(Nc3ccc(OC)cc3)nc(NCCN)nc21`, the IC50 in test [1] came to 550 nM.
`CCn1cnc2c(Nc3cccc(Cl)c3)nc(N[C@H]3CCC[C@@H](N)C3)nc21`: the IC50 in test [3] (Homo sapiens, T-24) was determined as 1500 nM; in test [4] it was 6000 nM; in test [6] it was 150000 nM; in test [1], 120 nM.
Regarding `CCn1cnc2c(Nc3ccc(F)cc3)nc(N[C@H]3CC[C@@H](N)CC3)nc21`, the IC50 in test [1] stood at 100 nM.
As for `CCn1cnc2c(Nc3cccc(C(F)(F)F)c3)nc(N[C@H]3CC[C@H](O)CC3)nc21`, half-maximal inhibition in test [1] (IC50) was put at 28 nM.
Consider `CCn1cnc2c(Nc3cccc(OC)c3)nc(N[C@H]3CC[C@@H](N)CC3)nc21`, for which, in test [1], the IC50 was found to be 340 nM.
Regarding `CCn1cnc2c(Nc3cccc(C(F)(F)F)c3)nc(NCCN)nc21.Cl`, the IC50 in test [3] (Homo sapiens, T-24) was 6080 nM; in test [4], 50000 nM; in test [5], over 10000 nM; in test [6], 500000 nM; in test [1] it was 700 nM.
Regarding `CCn1cnc2c(Nc3cccc(OC)c3)nc(N[C@H]3CC[C@H](O)CC3)nc21`, in test [1], the IC50 is 90 nM.
In turn, `CCn1cnc2c(Nc3cccc(Cl)c3)nc(N[C@H]3CC[C@H](N)CC3)nc21` returned an IC50 in test [1] of 39 nM.
Same read-out and setting: then `CCn1cnc2c(Nc3ccc(F)cc3)nc(N[C@H]3CC[C@H](O)CC3)nc21`, with 40 nM.
For `CCn1cnc2c(Nc3ccc(F)cc3)nc(NCCN)nc21` [listing 1 of 2 here], the IC50 worked out at 8300 nM in test [3] (Homo sapiens, T-24) and 450 nM in test [1].
In the case of `CCn1cnc2c(Nc3cccc(Cl)c3)nc(N3CCC[C@@H]3CN)nc21`, the IC50 in test [3] (Homo sapiens, T-24) is 2350 nM; in test [1], 41 nM.
For the molecule `CCn1cnc2c(Nc3ccc(F)cc3)nc(NCCN)nc21` [listing 2 of 2 here], the IC50 in test [1] was determined as 450 nM.
As to `CCn1cnc2c(Nc3cccc(C#N)c3)nc(NCCN)nc21.Cl`, the IC50 in test [3] (Homo sapiens, T-24) is 5240 nM; in test [4] it was 78000 nM; in test [5], over 10000 nM; in test [6] it was over 500000 nM; in test [1], 560 nM.
Regarding `CCn1cnc2c(Nc3cccc(C#N)c3)nc(N[C@H]3CC[C@H](N)CC3)nc21`, the IC50 in test [1] is 85 nM.
On the same count and under the same terms, then `CCn1cnc2c(Nc3cccc(C#N)c3)nc(N[C@H]3CC[C@@H](N)CC3)nc21`, with 350 nM.
As to `CCn1cnc2c(Nc3cccc(Cl)c3)nc(N[C@@H]3CCCC[C@@H]3N)nc21` (stereo in doubt; 13), the IC50 worked out at 480 nM in test [3] (t-24); 13500 nM in test [4]; 5100 nM in test [5]; 150000 nM in test [6]; 25 nM in test [1].
Take `CCn1cnc2c(Nc3cccc(C#N)c3)nc(NCCO)nc21`: in test [2], the IC50 entry is “Not Active”.
In test [1], `CCn1cnc2c(Nc3ccc(F)cc3)nc(N[C@H]3CC[C@H](N)CC3)nc21` yielded an IC50 of 31 nM.
The molecule `CCn1cnc2c(Nc3cccc(F)c3)nc(N[C@H]3CC[C@H](N)CC3)nc21` came in with a half-inhibitory concentration (IC50) in test [1] of 150 nM.
Take `CCn1cnc2c(Nc3cccc(Cl)c3)nc(N[C@H]3CC[C@@H](N)CC3)nc21` (stereo in doubt; 15): the IC50 in test [3] (Homo sapiens, T-24) is 540 nM; in test [1], 39 nM.
In turn, `CCn1cnc2c(Nc3cccc(Cl)c3)nc(N[C@H]3CC[C@H](O)CC3)nc21` showed an IC50 in test [1] of 30 nM.
In test [1], `CCn1cnc2c(Nc3cccc(Cl)c3)nc(N[C@H]3CC[C@@H](N)CC3)nc21` (stereo in doubt) yielded a concentration for half-maximal inhibition (IC50) of 140 nM.
On the same count and under the same terms, then `CCn1cnc2c(Nc3cccc(OC)c3)nc(N[C@H]3CC[C@H](N)CC3)nc21`, with 160 nM; and `CCn1cnc2c(Nc3cccc(C(F)(F)F)c3)nc(NCCN)nc21`, with 700 nM.
Turning to `CCn1cnc2c(Nc3cccc(Cl)c3)nc(N[C@H]3CC[C@@H](O)CC3)nc21`, the IC50 in test [3] (Homo sapiens, T-24) is 830 nM.
